Source: ChEMBL document CHEMBL3826876, “Toward the Development of Specific G-Quadruplex Binders: Synthesis, Biophysical, and Biological Studies of New Hydrazone Derivatives” (J Med Chem, 2016)
Active and inactive are the calls of the source. The calls are words filed in the database; no cut-off is given here.

Tests used:
[1] = system: U2OS; assay: Cytotoxicity against human U2OS cells assessed as cell killing after 1 hr by MTT assay; format: functional, cell-based
Outline: (§1)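 U2OS and HCT116 in DMEM with 10% FBS, 1% L-glutamine, seeded at 40000 cells/ml; 24 h later exposed for 1 h or 24 h, then drug-free medium 1-2 days. MTT 1 h at 37 °C, DMSO solubilisation, absorbance 595 nm. IC50 by linear regression; two independent experiments in triplicate, mean ± SE.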

[2] = Cytotoxicity against human HCT116 cells assessed as cell killing after 1 hr by MTT assay; format: functional, cell-based; settings: HCT-116, 1 h; outline: as §1
[3] = system: U2OS; assay: Cytotoxicity against human U2OS cells assessed as cell killing after 24 hrs by MTT assay; format: functional, cell-based; outline: as §1
[4] = Cytotoxicity against human HCT116 cells assessed as cell killing after 24 hrs by MTT assay; format: functional, cell-based; settings: HCT-116, 24 h; outline: as §1
[5] = system: U2OS; assay: Cytotoxicity against human U2OS cells assessed as cell death after 24 hrs by FACS analysis; format: cell-based
[6] = system: U2OS; assay: Cytotoxicity against human U2OS cells assessed as cell death after 24 hrs by microscopic analysis; format: cell-based
[7] = Binding affinity to synthetic telomere 23 parallel G-quadruplex DNA assessed as change in melting temperature at 4 mol equiv in presence of 100 mM KCl buffer by circular dichroism spectroscopic analysis
Outline: (§2)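 CD melting, 20-100 °C at 1 °C/min, signal at 264 (parallel), 290 (antiparallel) or 280 nm (duplex). G4 DNA 10 µM or duplex 15 µM, folded by heating at 90 °C 5 min and slow cooling, in 10 mM potassium phosphate (c-kit1, Tel23, Tel26) or lithium phosphate (Tel23-p, ds12) pH 7.0 with 100 mM KCl. Ligand 4 equiv; Tm by curve fit, ΔTm vs DNA alone; duplicate average.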

[8] = Binding affinity to synthetic c-MYC G-quadruplex DNA assessed as change in melting temperature at 4 mol equiv in presence of 20 mM KCl buffer by circular dichroism spectroscopic analysis
[9] = Effect on synthetic telomere 23 G-quadruplex DNA topology at 4 mol equiv by circular dichroism spectroscopic analysis
Outline: (§3)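 CD spectra at 20 °C, 230-360 nm, 3 scans averaged, baseline subtracted; 10 µM G4 or 15 µM duplex in potassium- or lithium-phosphate pH 7.0 buffers with 100 mM KCl (c-kit2, c-myc: 5 mM potassium phosphate, 20 mM KCl); ligand 4 molar equiv added to folded DNA from 6 mM DMSO stock.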

[10] = Effect on synthetic c-KIT1 G-quadruplex DNA topology at 4 mol equiv by circular dichroism spectroscopic analysis; outline: as §3
[11] = Effect on synthetic c-KIT2 G-quadruplex DNA topology at 4 mol equiv by circular dichroism spectroscopic analysis; outline: as §3
[12] = Effect on synthetic c-MYC G-quadruplex DNA topology at 4 mol equiv by circular dichroism spectroscopic analysis; outline: as §3
[13] = Effect on synthetic telomere 23 parallel G-quadruplex DNA topology at 4 mol equiv by circular dichroism spectroscopic analysis; outline: as §3
[14] = Effect on synthetic telomere 26 G-quadruplex DNA topology at 4 mol equiv by circular dichroism spectroscopic analysis; outline: as §3
[15] = Effect on synthetic self-complementary DNA 12-mer duplex topology at 4 mol equiv in presence of K+ ions by circular dichroism spectroscopic analysis; outline: as §3
[16] = Binding affinity to synthetic c-KIT1 G-quadruplex DNA assessed as change in melting temperature at 4 mol equiv in presence of 100 mM KCl buffer by circular dichroism spectroscopic analysis; outline: as §2
[17] = Binding affinity to synthetic c-KIT2 G-quadruplex DNA assessed as change in melting temperature at 4 mol equiv in presence of 20 mM KCl buffer by circular dichroism spectroscopic analysis
Outline: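 CD melting as for other targets (20-100 °C, 1 °C/min, 10 µM folded G4, ligand 4 equiv), but in 5 mM potassium phosphate with 20 mM KCl; c-kit2 read at 264 nm as parallel G4. ΔTm from fitted Tm, duplicate average.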

[18] = Binding affinity to synthetic telomere 23 G-quadruplex DNA assessed as change in melting temperature at 4 mol equiv in presence of 100 mM KCl buffer by circular dichroism spectroscopic analysis; outline: as §2
[19] = Binding affinity to synthetic telomere 26 G-quadruplex DNA assessed as change in melting temperature at 4 mol equiv in presence of 100 mM KCl buffer by circular dichroism spectroscopic analysis; outline: as §2
[20] = Binding affinity to synthetic self-complementary DNA 12-mer duplex assessed as change in melting temperature at 4 mol equiv in presence of 100 mM KCl buffer by circular dichroism spectroscopic analysis; outline: as §2
[21] = species: Homo sapiens; assay: Binding affinity to human 5'-FAM/3'-TAMRA labeled telomere 21 G-quadruplex DNA assessed as increase in melting temperature by FRET assay
Outline: (§4)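 FRET melting screen in 60 mM potassium cacodylate pH 7.4, labelled probe 400 nM annealed at 85 °C for 10 min; ligands at various concentrations up to 20 µM, diluted from 10 mM DMSO stock via 10 mM HCl. Excitation 450-495 nm, emission 515-545 nm, 30-100 °C in 0.5 °C steps with 30 s hold; ΔTm by curve fitting, triplicate.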

[22] = Effect on preformed synthetic c-MYC parallel G-quadruplex DNA topology in tris buffer after 10 mins by circular dichroism titration method
[23] = Binding affinity to synthetic c-KIT2 G-quadruplex DNA assessed as increase in thermal stability in presence of 20 mM KCl buffer by circular dichroism spectroscopic analysis
Outline: (§5)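 CD melting in 5 mM potassium phosphate, 20 mM KCl, 10 µM folded G4, heated 20-100 °C at 1 °C/min; ligand:DNA ratios 1:1, 2:1 and 4:1 compared; Tm from curve fit.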

[24] = Binding affinity to 5'-FAM/3'-TAMRA labeled c-KIT2 G-quadruplex DNA (unknown origin) assessed as change in melting temperature at 4:1 ligand:DNA ratio in presence of 20 mM KCl buffer by FRET assay
Outline: (§6)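 FRET melting of FAM/TAMRA-labelled G4 oligos (400 nM, annealed 85 °C 10 min) with ligand at 4 equiv, same buffers as CD (20 mM KCl for c-kit2 and c-myc; 100 mM KCl for telomeric parallel form, annealed at high concentration). Excitation 450-495 nm, emission 515-545 nm, read every 0.5 °C over 30-100 °C; ΔTm by curve fit; duplicate runs averaged.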

[25] = Binding affinity to 5'-FAM/3'-TAMRA labeled c-MYC G-quadruplex DNA (unknown origin) assessed as change in melting temperature at 4:1 ligand:DNA ratio in presence of 20 mM KCl buffer by FRET assay; outline: as §6
[26] = Binding affinity to human 5'-FAM/3'-TAMRA labeled telomere 21 parallel G-quadruplex DNA (unknown origin) assessed as change in melting temperature at 4:1 ligand:DNA ratio in presence of 100 mM KCl buffer by FRET assay; outline: as §6
[27] = Induction of parallel G-quadruplex formation in synthetic unfolded c-KIT1 DNA assessed as increase in molar ellipticity after 10 mins by in absence of metal cation circular dichroism titration method
Outline: (§7)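 CD titration without metal ions: unfolded oligonucleotide 12-15 µM in 50 mM Tris; ligand added in 0.5 equiv steps, spectrum recorded 10 min after each addition at 20 °C, 230-360 nm, 3 scans averaged.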

[28] = Induction of parallel G-quadruplex formation in synthetic unfolded c-KIT2 DNA assessed as increase in molar ellipticity after 10 mins in absence of metal cation by circular dichroism titration method; outline: as §7
[29] = Induction of G-quadruplex formation in synthetic unfolded telomere 23 DNA assessed as increase in molar ellipticity after 10 mins in absence of metal cation by circular dichroism titration method; outline: as §7
[30] = species: Homo sapiens; assay: Binding affinity to human 5'-FAM/3'-TAMRA labeled duplex DNA T-loop assessed as increase in melting temperature by FRET assay; outline: as §4
[31] = Binding affinity to synthetic c-MYC G-quadruplex DNA assessed as increase in thermal stability in presence of 20 mM KCl buffer by circular dichroism spectroscopic analysis; outline: as §5

Row | SMILES | ΔTm [7] [°C] | ΔTm [8] [°C] | Activity [9] | Activity [10] | Activity [11] | Activity [12] | Activity [13] | Activity [14] | Activity [15] | ΔTm [16] [°C] | ΔTm [17] [°C] | ΔTm [18] [°C] | ΔTm [19] [°C] | ΔTm [20] [°C] | Activity [21] | Activity [30] | also measured
1 | Cl.Cl.N=C(N)N/N=C/c1c(-c2ccccc2)nc2n1ccc1nc(-c3ccccc3)c(/C=N/NC(=N)N)n12 | – | – | – | – | – | – | – | – | – | – | – | – | – | – | – | – | IC50 [1]: 101 µM; IC50 [2]: 35.1 µM; IC50 [3]: 16 µM; IC50 [4]: 5.12 µM; Activity [5]: Non-toxic; Activity [6]: Non-toxic
2 | CN1C(=C2\C(=N\Nc3ccccn3)c3ccccc3N2C)/C(=N/Nc2ccccn2)c2ccccc21 | 4 | 1.6 | inactive | inactive | inactive | inactive | inactive | inactive | inactive | 1.5 | 2 | -2.5 | -2 | -0.7 | inactive | – | –
3 | N=C(N)N/N=C/c1c(-c2ccsc2)nc2n1ccc1nc(-c3ccsc3)c(/C=N/NC(=N)N)n12 | > 20 | > 20 | inactive | inactive | inactive | inactive | inactive | inactive | inactive | > 15 | > 20 | -4.9 | -6.5 | 3.5 | Active | – | Activity [22]: inactive; Activity [23]: Dose-dependent effect; ΔTm [24]: > 20 °C; ΔTm [25]: > 20 °C; ΔTm [26]: > 20 °C; Activity [27]: Dose-dependent effect; Activity [28]: Active; Activity [29]: inactive
4 | Cn1c(Cl)c(/C=N/NC(=N)N)c2ccc(/C=N/NC(=N)N)cc21 | > 20 | > 20 | inactive | inactive | inactive | inactive | inactive | inactive | inactive | > 15 | > 20 | 6 | 5.8 | – | Active | Active | –
5 | CN1C(=C2\C(=N\NC(=N)N)c3ccccc3N2C)/C(=N/NC(=N)N)c2ccccc21 | 7.7 | 11 | inactive | inactive | inactive | inactive | inactive | inactive | inactive | 0.9 | 8.2 | -0.5 | 0.2 | -0.8 | inactive | – | –
6 | C(=N\NC1=NCCN1)/c1c(-c2ccccc2)nc2n1ccc1nc(-c3ccccc3)c(/C=N/NC3=NCCN3)n12 | 10.8 | > 15 | inactive | inactive | inactive | inactive | inactive | inactive | inactive | 1.6 | > 20 | -14 | -8.9 | 1.3 | Active | – | Activity [22]: inactive; Activity [23]: Dose-dependent effect; Activity [31]: Dose-dependent effect; ΔTm [24]: > 20 °C; ΔTm [25]: > 15 °C; ΔTm [26]: > 15 °C; Activity [27]: Dose-dependent effect; Activity [28]: Active; Activity [29]: inactive
7 | C(=N\Nc1ccccn1)/c1c(-c2ccccc2)nc2n1ccc1nc(-c3ccccc3)c(/C=N/Nc3ccccn3)n12 | 1.3 | -0.2 | inactive | inactive | inactive | inactive | inactive | inactive | inactive | 0.4 | 0 | -1 | -1.6 | 0.9 | inactive | – | –
8 | N=C(N)N/N=C/c1ccc2c(/C=N/NC(=N)N)c(Cl)n(-c3ccccc3)c2c1 | > 20 | > 20 | inactive | inactive | inactive | inactive | inactive | inactive | inactive | > 15 | > 15 | 5.6 | 5.1 | – | Active | Active | –
9 | Cn1c(Cl)c(/C=N/NC(=N)N)c2cc3c(/C=N/NC(=N)N)c(Cl)n(C)c3cc21 | > 20 | > 20 | inactive | inactive | inactive | inactive | inactive | inactive | inactive | > 15 | > 15 | 3 | 1.3 | – | Active | Active | –
